Screens: PubChem BioAssay, Johns Hopkins Ion Channel Center
RGS4 pot: RGS4 potentiators or activators, primary screen, cell-based, HEK293 M3R inducible RGS4, calcium flux; carbachol calcium flux Fluo4; active compounds read low; B-score at 10 µM; 310,000 tested, 0.92% active;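 active = B-score of the integrated calcium signal more than 4 SD below the library mean, with starting fluorescence not abnormally high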;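 also: negative B-score means reduced calcium response which marks RGS4 activation or potentiation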
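Detection: kinetic calcium fluorescence imaging with Fluo4-AM dye, 2 µM / Material: HEK293 cells with stable M3R and inducible RGS4 / Schedule: recording 10 s baseline at 1 Hz, 100 s post-agonist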
RGS4 inh: RGS4 inhibitors, primary screen, cell-based, HEK293 M3R inducible RGS4, calcium flux; 310,000 tested, 0.45% active; AID 463165, 2010; B-score at 10 µM; Fluo-4 calcium flux; active compounds read high; triggered by carbachol at its EC20;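 active = B-score, a plate-corrected calcium signal, over three deviations above library mean, with baseline fluorescence within five deviations of library mean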;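 also: RGS4 expression induced by doxycycline in cells with stable M3 receptor; B-score is computed from the integrated fluorescence ratio over baseline after carbachol; higher B-score means a larger calcium signal and so more RGS4 inhibition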
Target sequence (P49798 whole entry, looked up): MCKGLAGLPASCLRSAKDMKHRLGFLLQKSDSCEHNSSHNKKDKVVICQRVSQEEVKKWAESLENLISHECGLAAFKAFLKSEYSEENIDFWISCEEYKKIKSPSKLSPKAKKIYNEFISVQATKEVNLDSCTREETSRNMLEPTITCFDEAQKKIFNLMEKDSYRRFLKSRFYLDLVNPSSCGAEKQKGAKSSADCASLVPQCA
MrgX1 agonist: agonists of human MrgX1 receptor, primary screen, HEK293 cells, Fluo-4 calcium flux | 310,000 tested, 0.44% active | Fluo-4 calcium fluorescence, agonist mode; active compounds read high | AID 588627, 2011 | B-score at 10 µM;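 active = calcium response B-score plate-corrected fluorescence ratio at least 3 library SD, with starting fluorescence B-score inside 5 SD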
Target sequence (Q96LB2 whole entry, looked up): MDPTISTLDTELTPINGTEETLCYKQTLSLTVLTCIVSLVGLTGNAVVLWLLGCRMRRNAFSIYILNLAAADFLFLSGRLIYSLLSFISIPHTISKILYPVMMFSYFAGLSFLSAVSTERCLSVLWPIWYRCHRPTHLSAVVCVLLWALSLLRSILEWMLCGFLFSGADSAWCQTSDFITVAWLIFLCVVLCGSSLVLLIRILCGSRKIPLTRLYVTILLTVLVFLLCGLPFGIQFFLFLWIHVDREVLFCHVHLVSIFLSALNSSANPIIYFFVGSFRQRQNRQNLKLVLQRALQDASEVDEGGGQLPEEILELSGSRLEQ
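Material: MrgX1-expressing HEK293 cells / Dosing: compound as first of three additions / Incubation: overnight seeding, then 1 h dark dye loading / Signal: Fluo-4 NW calcium fluorescence / Evaluation: B-scored fluorescence response ratio / Benchmarks: positive and negative control wells on each plate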
MrgX1 PAM: positive allosteric modulators of MrgX1, primary screen, HEK293 cells, Fluo-4 calcium flux. FDSS; active compounds read high. B-score at 10 µM. 310,000 tested, 0.63% active. AID 588675, 2011;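 active = plate-corrected calcium response at least 3 library SD above typical, normal starting fluorescence, not activating the receptor alone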;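 also: compound read alongside a low EC10 to EC30 dose of BAM8-22 agonist; peak minus trough fluorescence over baseline measured at the second addition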
MrgX1 antag: antagonists of human MrgX1 receptor, primary screen, HEK293 cells, Fluo-4 calcium flux; Mas-related G-protein coupled receptor member X1 (Homo sapiens), Q96LB2; BAM8-22 antagonism; active compounds read low; B-score at 10 µM; 310,000 tested, 1.3% active; AID 588676, 2011;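 active = calcium-response B-score plate-corrected more than 3 library SD below zero, starting fluorescence within 5 deviations, no agonist response on first addition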;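 also: peak minus trough fluorescence over baseline after final BAM8-22 challenge near maximal dose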
RGS4 block valid: enhanced carbachol calcium response, M3R/RGS4 cells, RGS4 inhibitor project, cell-based, validation screen, HEK293 M3R/RGS4, calcium flux; shares compounds with RGS4 inh; carbachol calcium Fluo-4 fluorescence; carbachol added at its EC20; 0 = buffer wells, 100 = carbachol control; calcium response, % at 10 µM; 1,700 tested, 65% active; AID 492999, 2010;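 active = duplicate-averaged calcium response above the buffer-only control mean plus 5 SD of those controls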;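 also: integrated fluorescence ratio F max minus min over baseline F0; higher response in RGS4-induced cells means RGS4 inhibition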
RGS4 uninduced: carbachol calcium response in non-induced M3R cells, confirmation, counter-screen for RGS4 inhibitor project, cell-based, HEK293 M3R; shares compounds with RGS4 inh; carbachol calcium Fluo-4; submaximal (EC20) carbachol stimulus; buffer wells 0%, carbachol control wells 100%; activity (percent), % at 10 µM; 1,900 tested, 20% active; call rule not given here;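 also: RGS4 induction absent so cells express M3R without RGS4; higher means more calcium signal and flags a non-specific hit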
M3R basal Ca ctr: signal in non-induced cells without carbachol, RGS4 inhibitor counter-screen. shares compounds with RGS4 inh. HEK293 M3R/RGS4 non-induced, Fluo-4 calcium, no carbachol; normalised: buffer wells 0%, carbachol wells 100%. calcium response (agonist-mode artifact), % at 10 µM. 1,900 tested, 22% active. AID 493001;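 active = duplicate-averaged calcium rise in uninduced cells above buffer wells' mean plus 5 SD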
Active calls of the source: *. In the library only some 3.5% were active in any assay of this set; here they are far more common.

Screening COc1ccc(C)cc1NC(=O)C(=O)NCc1ccncc1 returned RGS4 pot inactive, RGS4 inh inactive, MrgX1 agonist inactive, MrgX1 PAM inactive, MrgX1 antag inactive, RGS4 block valid inactive, RGS4 uninduced inactive and M3R basal Ca ctr inactive.
Screening O=C(NNC(=O)c1ccc(SCC2CCCO2)c([N+](=O)[O-])c1)c1ccc(Cl)c([N+](=O)[O-])c1 (stereo not drawn) returned RGS4 pot inactive, RGS4 inh inactive, MrgX1 agonist inactive, MrgX1 PAM inactive and MrgX1 antag inactive.
For NC(=O)c1cc2c(s1)-c1cc(Cl)ccc1SC2 the results were RGS4 pot inactive, RGS4 inh 5.9*, MrgX1 agonist inactive, MrgX1 PAM inactive, MrgX1 antag inactive, RGS4 block valid 18%*, RGS4 uninduced inactive and M3R basal Ca ctr inactive.
`CCN(CC)CCN(C(=O)c1ccc2c(c1)CCCC2)c1nc2cc(OC)c(OC)cc2s1` gave RGS4 pot inactive, RGS4 inh 5.3*, MrgX1 agonist inactive, MrgX1 PAM inactive, MrgX1 antag inactive, RGS4 block valid inactive, RGS4 uninduced inactive and M3R basal Ca ctr inactive.
For COc1cc(/C=C2/C(=O)NN(c3ccc(Cl)cc3)C2=O)ccc1OC(=O)c1ccco1 the results were RGS4 pot inactive, RGS4 inh inactive, MrgX1 agonist inactive, MrgX1 PAM inactive, MrgX1 antag inactive, RGS4 uninduced inactive and M3R basal Ca ctr 8.5%*.
Nc1nc(Nc2ccc(Cl)cc2)nc(NCc2ccco2)c1[N+](=O)[O-] was read as RGS4 pot inactive, RGS4 inh inactive, MrgX1 agonist inactive, MrgX1 PAM inactive, MrgX1 antag inactive, RGS4 uninduced inactive and M3R basal Ca ctr inactive.
Screening CCC(CC)c1nn2c(N)c(/C=C3\C=Nc4ccccc43)c(=O)nc2s1 returned RGS4 pot inactive, RGS4 inh inactive, MrgX1 agonist inactive, MrgX1 PAM inactive and MrgX1 antag inactive.
Screening COc1ccc(Nc2cc(Cl)nc(N)n2)cc1OC returned RGS4 pot inactive, RGS4 inh 6.1*, MrgX1 agonist inactive, MrgX1 PAM inactive, MrgX1 antag inactive, RGS4 block valid 6.0%*, RGS4 uninduced inactive and M3R basal Ca ctr inactive.
C/C(=N\NC(=O)COc1cc(C)cc(C)c1)c1cccc(NC(=O)C2CCC2)c1 was read as RGS4 pot inactive, RGS4 inh inactive, MrgX1 agonist inactive, MrgX1 PAM inactive and MrgX1 antag inactive.
CCN(CC)C(=O)c1cn(CCC#N)nc1-c1ccc2ccccc2c1 was read as RGS4 pot inactive, RGS4 inh inactive, MrgX1 agonist inactive, MrgX1 PAM inactive and MrgX1 antag inactive.
For FC(F)(F)c1cccc(CNC(=S)Nc2ccccc2)c1 the results were RGS4 pot inactive, RGS4 inh inactive, MrgX1 agonist inactive, MrgX1 PAM inactive and MrgX1 antag inactive.
CCCOc1ccc(/C=c2\sc3ncnn3c2=O)cc1 was read as RGS4 pot inactive, RGS4 inh 5.8*, MrgX1 agonist inactive, MrgX1 PAM inactive, MrgX1 antag inactive, RGS4 block valid 9.0%*, RGS4 uninduced 49%* and M3R basal Ca ctr 14%*.
c1nc(N2CCOCC2)c2c3c(sc2n1)CCCC3 was read as RGS4 pot inactive, RGS4 inh inactive, MrgX1 agonist inactive, MrgX1 PAM inactive and MrgX1 antag inactive.
Cc1ccc(C)c(S(=O)(=O)NCCN2CCOCC2)c1 was read as RGS4 pot inactive, RGS4 inh inactive, MrgX1 agonist inactive, MrgX1 PAM inactive and MrgX1 antag inactive.
O=C(/C=C/c1cccc([N+](=O)[O-])c1)c1cccs1 was read as RGS4 pot inactive, RGS4 inh 4.8*, MrgX1 agonist 35*, MrgX1 PAM inactive, MrgX1 antag inactive, RGS4 block valid inactive, RGS4 uninduced inactive and M3R basal Ca ctr inactive.
For O=C(CCC1CCCCC1)NNC(=O)c1cnccn1 the results were RGS4 pot inactive, RGS4 inh 8.4*, MrgX1 agonist inactive, MrgX1 PAM inactive, MrgX1 antag inactive, RGS4 block valid 18%*, RGS4 uninduced inactive and M3R basal Ca ctr inactive.
O=[N+]([O-])c1cc(-c2csc(NC(CO)c3nc4ccccc4n3CCOCCO)n2)ccc1Cl (stereo not drawn) was read as RGS4 pot inactive, RGS4 inh 7.7*, MrgX1 agonist inactive, MrgX1 PAM inactive, MrgX1 antag inactive, RGS4 block valid 6.0%*, RGS4 uninduced 40%* and M3R basal Ca ctr inactive.
For Cc1ccc(-c2csc(NC(=O)CSc3nc4ccccc4[nH]3)n2)cc1 the results were RGS4 pot inactive, RGS4 inh inactive, RGS4 uninduced inactive and M3R basal Ca ctr inactive.
Screening CC(=O)Nc1ccc2nc3c(=O)n(C)c(=O)n(C)c3nc2c1 returned RGS4 pot inactive, RGS4 inh inactive, MrgX1 agonist inactive, MrgX1 PAM inactive and MrgX1 antag inactive.
Screening Cc1cccc2cc(-c3ccccc3)c(-c3ccccc3)c[n+]12 returned RGS4 pot inactive, RGS4 inh inactive, MrgX1 agonist inactive, MrgX1 PAM inactive and MrgX1 antag inactive.
For COC(=O)c1ccc(COc2ccccc2/C=C(\C#N)C(=O)Nc2ccc(C)cc2C)cc1 the results were RGS4 pot inactive, RGS4 inh inactive, MrgX1 agonist inactive, MrgX1 PAM inactive, MrgX1 antag inactive, RGS4 block valid inactive, RGS4 uninduced inactive and M3R basal Ca ctr inactive.
Screening COC(=O)c1cc(=O)n(-c2ccc(F)cc2)c(=Nc2ccc(F)cc2)s1 returned RGS4 pot inactive, RGS4 inh 13*, MrgX1 agonist inactive, MrgX1 PAM inactive, MrgX1 antag inactive, RGS4 block valid 30%*, RGS4 uninduced 54%* and M3R basal Ca ctr inactive.
